Data as given in ChEMBL document CHEMBL3616384, “Benzimidazole derivatives protect against cytokine-induced apoptosis in pancreatic β-Cells” (Bioorg Med Chem Lett, 2015).
Calls of active or inactive are those of the source. The rule behind the calls is not given here.

How the values were obtained:
[1] = (§1) Cytoprotective activity in rat INS-1E cells assessed as suppression of recombinant rat IL-1beta/recombinant mouse IFN-gamma and TNF-alpha-induced caspase-3 expression after 48 hrs by Caspase-Glo 3/7 assay; assay type: functional, cell-based; conditions: for IC50: Rattus norvegicus, INS-1E, 48 h
Summary of the method: (§2)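 INS-1E cells were given the 48 h cytokine cocktail (IL-1β 20 ng/mL, INF-γ 50 ng/mL, TNF-α 50 ng/mL) with rising compound concentrations. Caspase-3 activity, as a direct apoptosis readout, was normalized to untreated controls. Mean ± SD of 12 independent wells.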

INS-1E [2] = assay: as §1; assay type: functional, cell-based; summary of the method: as §2
[3] = (§3) Cytoprotective activity in rat INS-1E cells assessed as restoration of recombinant rat IL-1beta/recombinant mouse IFN-gamma and TNF-alpha-suppressed ATP level after 48 hrs by Cell Titer-Glo assay; assay type: functional, cell-based; conditions: for EC50: Rattus norvegicus, INS-1E, 48 h
Summary of the method: (§4)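 INS-1E rat insulinoma cells exposed 48 h to IL-1β 20 ng/mL, INF-γ 50 ng/mL and TNF-α 50 ng/mL, with or without increasing compound concentrations. Cellular ATP was measured as a viability surrogate and normalized to untreated controls.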

INS-1E [4] = assay: as §3; assay type: functional, cell-based; summary of the method: as §4
[5] = (§5) Cytoprotective activity in rat INS-1E cells assessed as increase in recombinant rat IL-1beta/recombinant mouse IFN-gamma and TNF-alpha-suppressed glucose-stimulated insulin secretion preincubated for 48 hrs followed by KRBH buffer addition without glucose for 2 hrs and subsequently incubated with KRBH buffer in presence of glucose for 1 hr by ELISA; assay type: functional, cell-based; conditions: for EC50: Rattus norvegicus, INS-1E
Summary of the method: (§6)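 Cytokine-exposed INS-1E cells (48 h; IL-1β 20 ng/mL, INF-γ 50 ng/mL, TNF-α 50 ng/mL) were co-treated with a compound dose series, and glucose-stimulated insulin secretion was measured. EC50 and maximum activity were derived from the dose-response. Mean ± SD of 2 independent experiments.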

INS-1E [6] = assay: as §5; assay type: functional, cell-based; summary of the method: as §6
[7] = (§7) Cytoprotective activity in rat INS-1E cells assessed as suppression of recombinant rat IL-1beta/recombinant mouse IFN-gamma and TNF-alpha-induced nitrite production after 48 hrs by Griess assay; assay type: functional, cell-based; conditions: for IC50: Rattus norvegicus, INS-1E, 48 h
Summary of the method: (§8)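 Nitrite production was measured in INS-1E cells after 48 h with IL-1β 20 ng/mL, INF-γ 50 ng/mL and TNF-α 50 ng/mL plus increasing compound concentrations. Mean ± SD of 12 independent wells.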

INS-1E [8] = assay: as §7; assay type: functional, cell-based; summary of the method: as §8
[9] = as §5, with “secretion at 5 uM” for “secretion”, “ELISA relative to control” for “ELISA”; assay type: functional
Summary of the method: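 After 48 h exposure to the cytokine cocktail (IL-1β 20 ng/mL, INF-γ 50 ng/mL, TNF-α 50 ng/mL) with 5 µM compound added, INS-1E insulin secretion was measured at low (2) and high (16) glucose. Results are compared with untreated and no-cytokine cells. Mean ± SD of 2 independent experiments.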

INS-1E [10] = assay: Cytoprotective activity in rat INS-1E cells assessed as restoration of recombinant rat IL-1beta/recombinant mouse IFN-gamma and TNF-alpha-suppressed ATP level at 2 uM after 48 hrs by Cell Titer-Glo assay; assay type: functional, cell-based; summary of the method: as §4

IC50 [1]	EC50 [5]	IC50 [7]	SMILES	%max [1]	Activity (INS-1E [2])	%max [3]	EC50 [3]	Activity (INS-1E [4])	%max [5]	Activity (INS-1E [6])	%max [7]	Activity (INS-1E [8])	fold change (FC) [9]	Activity (INS-1E [10])	%max (INS-1E [6])
18.5 µM	5.41 µM	9.47 µM	Cc1cc2nc(-c3ccc(C(=O)N/N=C/c4cc(O)c(O)c(O)c4)cc3)[nH]c2cc1C	68%	Dose-dependent effect	98%	0.968 µM	Dose-dependent effect	91%	Dose-dependent effect	85%	Dose-dependent effect	>3	Active	–
16.4 µM	–	17.5 µM	Cc1cc2nc(-c3ccc(C(=O)N/N=C/c4ccc(O)cc4O)cc3)[nH]c2cc1C	75%	–	86%	7.28 µM	–	64%	–	72%	–	–	–	–
> 30 µM	–	> 30 µM	COc1ccc(/C=N/NC(=O)c2ccc(-c3nc4cc(C)c(C)cc4[nH]3)cc2)c(O)c1	15%	–	54%	29.3 µM	–	–	–	18%	–	–	–	inactive
8.81 µM	13.3 µM	17.3 µM	Cc1cc2nc(-c3ccc(C(=O)N/N=C/c4cc(O)ccc4O)cc3)[nH]c2cc1C	84%	Dose-dependent effect	93%	2.57 µM	Dose-dependent effect	71%	Dose-dependent effect	71%	Dose-dependent effect	–	–	–

More lines, now with the values behind:

SMILES	IC50 [1]	EC50 [5]	IC50 [7]	%max [1]	Activity (INS-1E [2])	%max [3]	EC50 [3]	Activity (INS-1E [4])	%max [5]	Activity (INS-1E [6])	%max [7]	Activity (INS-1E [8])	fold change (FC) [9]	Activity (INS-1E [10])	%max (INS-1E [6])
Cc1cc2nc(-c3ccc(C(=O)N/N=C/c4cccc(O)c4O)cc3)[nH]c2cc1C	9.48 µM	8.32 µM	11.4 µM	82%	Dose-dependent effect	89%	3.17 µM	Dose-dependent effect	84%	Dose-dependent effect	79%	Dose-dependent effect	–	–	–
COc1ccc(O)c(/C=N/NC(=O)c2ccc(-c3nc4cc(C)c(C)cc4[nH]3)cc2)c1	> 30 µM	–	> 30 µM	12%	–	61%	25.3 µM	–	–	–	20%	–	–	–	inactive
Cc1cc2nc(-c3ccc(C(=O)N/N=C/c4ccc(O)c(O)c4)cc3)[nH]c2cc1C	> 30 µM	–	17.6 µM	22%	–	73%	16.7 µM	–	53%	–	68%	–	–	–	–
